Test results from publication PMC12401638 (Drug Testing and Analysis, 2025).
Where two headings read alike, the source gives them in different places.

Assays:
[1] = tested on: both cannabinoid receptors; conditions: cited from earlier work
CB1 = CB1 (Homo sapiens, UniProt P21554); assay: cell-based; format: cell-based
CB2 [2] = target: T1, CB2 (Homo sapiens, UniProt P34972); assay: cell-based; format: cell-based
[3] = Metabolite identification by human liver microsome incubation and LC-QTOF-MS; format: in vitro ADME; conditions: HLM incubation 37°C, 2 h
Outline: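 Pooled human liver microsomes (50 donors, 20 mg/mL stock) with NADPH (10 mM stock) in 100 mM phosphate buffer, pH 7.4, 10 mM MgCl2. Controls: buffer only, and buffer plus NADPH without microsomes. Microsomal samples run in duplicate. Incubated 2 h at 37°C, quenched with acetonitrile, centrifuged, supernatant partly dried and filtered. Analysed by LC-QTOF-MS with an ammonium formate (10 mM, pH 3) / MeOH:ACN gradient.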

neuropathic pain = conditions: mouse model for neuropathic pain; cited from earlier work
CB2 [4] = target: T1, CB2; conditions: [35S]GTPγS, cAMP and βarr2 recruitment assay; cited from earlier work

T1 sequence (P34972 whole entry): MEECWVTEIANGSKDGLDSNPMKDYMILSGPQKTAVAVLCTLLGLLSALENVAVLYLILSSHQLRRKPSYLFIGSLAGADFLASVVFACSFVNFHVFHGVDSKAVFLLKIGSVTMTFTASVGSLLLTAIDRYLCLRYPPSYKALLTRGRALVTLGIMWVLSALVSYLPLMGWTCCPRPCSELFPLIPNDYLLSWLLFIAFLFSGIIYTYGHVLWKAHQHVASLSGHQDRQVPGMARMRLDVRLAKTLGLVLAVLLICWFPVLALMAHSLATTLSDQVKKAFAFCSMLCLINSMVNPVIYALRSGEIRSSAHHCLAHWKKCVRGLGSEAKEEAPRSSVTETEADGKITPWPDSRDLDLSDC
T1 sequence (P32121 whole entry partner): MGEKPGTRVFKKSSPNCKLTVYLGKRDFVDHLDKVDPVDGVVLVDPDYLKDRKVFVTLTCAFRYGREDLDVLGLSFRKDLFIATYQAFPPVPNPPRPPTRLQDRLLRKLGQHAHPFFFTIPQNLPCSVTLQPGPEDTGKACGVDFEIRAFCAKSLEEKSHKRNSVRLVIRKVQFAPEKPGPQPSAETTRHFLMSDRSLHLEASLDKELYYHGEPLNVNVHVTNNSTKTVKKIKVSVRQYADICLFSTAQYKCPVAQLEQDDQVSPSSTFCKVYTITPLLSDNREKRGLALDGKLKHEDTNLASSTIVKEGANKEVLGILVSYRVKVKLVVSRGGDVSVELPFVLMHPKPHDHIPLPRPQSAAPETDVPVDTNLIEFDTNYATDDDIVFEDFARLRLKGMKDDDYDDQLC
Chain of CB1 (P21554 whole entry): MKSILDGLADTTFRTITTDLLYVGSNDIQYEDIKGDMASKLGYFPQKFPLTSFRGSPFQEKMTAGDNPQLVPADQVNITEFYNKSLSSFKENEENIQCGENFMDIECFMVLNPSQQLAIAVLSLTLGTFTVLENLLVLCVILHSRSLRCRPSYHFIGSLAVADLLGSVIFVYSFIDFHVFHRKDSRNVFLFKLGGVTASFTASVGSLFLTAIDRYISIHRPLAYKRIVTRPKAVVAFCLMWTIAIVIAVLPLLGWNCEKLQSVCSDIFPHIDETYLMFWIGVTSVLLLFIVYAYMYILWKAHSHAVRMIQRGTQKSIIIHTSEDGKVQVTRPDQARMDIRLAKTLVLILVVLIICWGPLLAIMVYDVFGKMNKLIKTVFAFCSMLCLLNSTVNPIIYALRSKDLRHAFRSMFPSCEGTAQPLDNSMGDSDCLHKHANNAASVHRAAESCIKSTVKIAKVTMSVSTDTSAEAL
Chain of CB1 (P32121 whole entry partner): as the sequence (P32121 whole entry partner) above

Cc1c(Br)cn(Cc2ccc(F)cc2)c(=O)c1C(=O)NC1CCCCCC1 [B2, 5‐bromo‐N‐cycloheptyl‐1‐(4‐fluorobenzyl)‐4‐methyl‐2‐oxo‐1,2‐dihydropyridine‐3‐carboxamide]
activity and affinity at both cannabinoid receptors [1]: nanomolar activity and affinity

CCCCCn1cc(C(=O)c2cccc3ccccc23)c2ccccc21 [JWH‐018]
E max (%) (95% CI), CB1, relative to CP55,940 (100%) (CB1): 378 (348–409) %
EC50 (CB1; read-out: EC 50 (nM) (95% CI), CB1): 14.3 nM
E max (%) (95% CI), CB2, relative to CP55,940 (100%) (CB2 [2]): 63.2 (55.8–70.9) %
EC50 (CB2 [2]; read-out: EC 50 (nM) (95% CI), CB2): 4.36 nM

Cc1c(Br)cn(Cc2ccc(F)cc2)c(=O)c1NC(=O)C1CCCCC1 [CH‐FUBBMPDORA, N‐[5‐bromo‐1‐(4‐fluorobenzyl)‐4‐methyl‐2‐oxo‐1,2‐dihydropyridin‐3‐yl)cyclohexanecarboxamide]
EC50 (CB1): 3780 nM
EC50 (CB2 [2]): 4270 nM
number of metabolites identified [3]: Four
Area (LC-QTOF-MS peak area) ([3]; with NADPH): 5.68e + 05

Cc1c(Br)cn(Cc2ccc(F)cc2)c(=O)c1NC(=O)C1CCCCCC1 [C2, N‐(5‐bromo‐1‐(4‐fluorobenzyl)‐4‐methyl‐2‐oxo‐1,2‐dihydropyridin‐3‐yl)cycloheptanecarboxamide]
CB1 activity compared with CH-FUBBMPDORA (CB1): more active than CH‐FUBBMPDORA
CB2 receptor activation potential compared with CH-FUBBMPDORA (CB2 [2]): almost identical and equally weak
antinociceptive activity (neuropathic pain): displayed antinociceptive activity
activation potential at CB2 (CB2 [4]): (very) limited activation potential
